Measured values: ChEMBL document CHEMBL2169806, “Design, synthesis, and pharmacological evaluation of N-acylhydrazones and novel conformationally constrained compounds as selective and potent orally active phosphodiesterase-4 inhibitors” (J Med Chem, 2012)
Values belong to the compound of their own block, whether it stands above or below them.

Key:
Bos taurus [1] = species: Bos taurus; test: Inhibition of bovine PDE4 using [3H]cAMP as substrate at 10 uM
Method in brief: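 Enzyme was PDE4 isolated from the media layer of bovine aorta, run in the two-step activity assay at 1 μM cAMP.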

Mus musculus [2] = test: Antiinflammatory activity in A/J mouse assessed as inhibition of neutrophil accumulation in bronchoalveolar space at 100 umol/kg, po administered 1 hr prior to LPS-challenge measured after 18 hrs relative to vehicle-treated control; assay type: functional; settings: Lung
[3] = Inhibition of bovine PDE4 using [3H]cAMP as substrate; design: species or system Bos taurus
PBMC [4] = test: Antiinflammatory activity in human PBMC assessed as inhibition of LPS-induced TNFalpha production at 10 uM after 24 hrs by ELISA relative to control; assay type: functional
[5] = Inhibition of bovine PDE3 using [3H]cAMP as substrate; design: species or system Bos taurus
[6] = Inhibition of PDE6
Mus musculus [7] = test: Antiinflammatory activity in A/J mouse lung assessed as inhibition of LPS-induced IL6 production at 100 umol/kg, po administered 1 hr prior to LPS-challenge measured after 18 hrs relative to vehicle-treated control; assay type: functional
PBMC [8] = test: Antiinflammatory activity in human PBMC assessed as inhibition of LPS-induced TNFalpha production after 24 hrs by ELISA; assay type: functional, cell-based
Mus musculus [9] = test: Antiinflammatory activity in A/J mouse assessed as inhibition of leukocyte accumulation in bronchoalveolar space at 100 umol/kg, po administered 1 hr prior to LPS-challenge measured after 18 hrs relative to vehicle-treated control; assay type: functional; settings: Lung
Mus musculus [10] = test: Antiinflammatory activity in A/J mouse assessed as inhibition of LPS-induced airway elastance provoked by methacholine at 100 umol/kg, po administered 1 hr prior to LPS-challenge measured after 18 hrs relative to vehicle-treated control; assay type: functional
Bos taurus [11] = species: Bos taurus; test: Inhibition of bovine PDE5 using […] as substrate at 10 uM
[12] = target: cGMP-dependent 3',5'-cyclic phosphodiesterase (Homo sapiens, UniProt O00408); test: Inhibition of human PDE2 using [3H]cAMP as substrate at 10 uM
Bos taurus [13] = species: Bos taurus; test: Inhibition of bovine PDE1 using [3H]cAMP as substrate at 10 uM
Mus musculus [14] = test: Antiinflammatory activity in A/J mouse assessed as inhibition of LPS-induced airway resistance provoked by methacholine at 100 umol/kg, po administered 1 hr prior to LPS-challenge measured after 18 hrs relative to vehicle-treated control; assay type: functional
Mus musculus [15] = test: Antiinflammatory activity in A/J mouse lung assessed as inhibition of LPS-induced TNFalpha production at 100 umol/kg, po administered 1 hr prior to LPS-challenge measured after 18 hrs relative to vehicle-treated control; assay type: functional
[16] = target: 3',5'-cyclic-AMP phosphodiesterase 4D (Homo sapiens, UniProt Q08499); test: Inhibition of human recombinant PDE4D
[17] = target: 3',5'-cyclic-AMP phosphodiesterase 4A (Homo sapiens, UniProt P27815); test: Inhibition of human recombinant PDE4A
[18] = target: 3',5'-cyclic-AMP phosphodiesterase 4B (Homo sapiens, UniProt Q07343); test: Inhibition of human recombinant PDE4B
Mus musculus [19] = test: Proemetic activity in A/J mouse assessed as reversal of xylazine/katamine-induced anesthesia at 30 to 200 umol/kg, sc administered 30 mins prior xylazine/ketamine-administration; assay type: ADME, organism-based; settings: in vivo, 0.5 h
[20] = target: 3',5'-cyclic-AMP phosphodiesterase 4C (Homo sapiens, UniProt Q08493); test: Inhibition of human recombinant PDE4C
[21] = Inhibition of PDE6 at 10 uM

Chain of cGMP-dependent 3',5'-cyclic phosphodiesterase (O00408 whole entry): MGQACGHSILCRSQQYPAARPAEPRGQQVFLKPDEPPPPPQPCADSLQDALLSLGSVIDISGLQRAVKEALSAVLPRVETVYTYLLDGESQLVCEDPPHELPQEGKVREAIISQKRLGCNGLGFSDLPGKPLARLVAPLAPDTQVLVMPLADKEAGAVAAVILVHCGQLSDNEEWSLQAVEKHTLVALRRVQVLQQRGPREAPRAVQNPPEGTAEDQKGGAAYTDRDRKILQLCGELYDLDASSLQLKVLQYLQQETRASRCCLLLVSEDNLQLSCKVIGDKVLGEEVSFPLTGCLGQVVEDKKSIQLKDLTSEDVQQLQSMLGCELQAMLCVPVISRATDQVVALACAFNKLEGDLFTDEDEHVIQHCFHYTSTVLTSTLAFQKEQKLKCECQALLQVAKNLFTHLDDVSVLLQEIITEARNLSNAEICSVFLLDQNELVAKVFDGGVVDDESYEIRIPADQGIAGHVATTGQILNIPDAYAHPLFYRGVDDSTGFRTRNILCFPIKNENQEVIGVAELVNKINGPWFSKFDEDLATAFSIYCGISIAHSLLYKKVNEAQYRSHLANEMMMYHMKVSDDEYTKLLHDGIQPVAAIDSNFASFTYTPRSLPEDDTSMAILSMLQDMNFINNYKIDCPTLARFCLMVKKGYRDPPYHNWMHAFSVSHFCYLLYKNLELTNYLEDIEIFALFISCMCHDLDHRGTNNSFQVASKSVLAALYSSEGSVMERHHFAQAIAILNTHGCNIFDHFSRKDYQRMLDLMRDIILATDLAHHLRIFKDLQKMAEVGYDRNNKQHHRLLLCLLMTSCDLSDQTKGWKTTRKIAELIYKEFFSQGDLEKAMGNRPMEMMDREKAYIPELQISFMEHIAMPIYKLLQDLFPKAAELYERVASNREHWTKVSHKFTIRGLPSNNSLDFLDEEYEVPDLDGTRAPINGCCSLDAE
Chain of 3',5'-cyclic-AMP phosphodiesterase 4D (Q08499 whole entry): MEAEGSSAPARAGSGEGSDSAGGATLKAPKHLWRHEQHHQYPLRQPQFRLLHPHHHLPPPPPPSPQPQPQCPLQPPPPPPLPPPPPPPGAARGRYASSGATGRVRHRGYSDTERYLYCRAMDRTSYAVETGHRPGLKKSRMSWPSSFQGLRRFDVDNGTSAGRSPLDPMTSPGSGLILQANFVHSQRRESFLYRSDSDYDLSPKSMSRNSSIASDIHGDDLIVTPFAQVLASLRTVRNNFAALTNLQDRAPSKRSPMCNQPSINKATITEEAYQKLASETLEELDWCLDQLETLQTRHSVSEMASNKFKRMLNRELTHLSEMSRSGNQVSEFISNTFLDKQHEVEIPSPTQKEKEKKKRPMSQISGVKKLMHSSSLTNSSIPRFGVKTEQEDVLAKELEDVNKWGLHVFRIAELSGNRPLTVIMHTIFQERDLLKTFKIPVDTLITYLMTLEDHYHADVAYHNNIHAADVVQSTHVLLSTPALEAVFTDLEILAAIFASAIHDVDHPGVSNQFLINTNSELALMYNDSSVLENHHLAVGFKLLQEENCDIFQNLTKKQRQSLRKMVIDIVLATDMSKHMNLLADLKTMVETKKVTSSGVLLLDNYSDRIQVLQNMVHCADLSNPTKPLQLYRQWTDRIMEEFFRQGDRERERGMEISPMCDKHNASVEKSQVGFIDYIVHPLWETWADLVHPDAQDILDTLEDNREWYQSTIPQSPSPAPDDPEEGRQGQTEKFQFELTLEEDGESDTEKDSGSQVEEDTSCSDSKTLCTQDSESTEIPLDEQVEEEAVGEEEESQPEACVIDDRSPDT
Chain of 3',5'-cyclic-AMP phosphodiesterase 4A (P27815 whole entry): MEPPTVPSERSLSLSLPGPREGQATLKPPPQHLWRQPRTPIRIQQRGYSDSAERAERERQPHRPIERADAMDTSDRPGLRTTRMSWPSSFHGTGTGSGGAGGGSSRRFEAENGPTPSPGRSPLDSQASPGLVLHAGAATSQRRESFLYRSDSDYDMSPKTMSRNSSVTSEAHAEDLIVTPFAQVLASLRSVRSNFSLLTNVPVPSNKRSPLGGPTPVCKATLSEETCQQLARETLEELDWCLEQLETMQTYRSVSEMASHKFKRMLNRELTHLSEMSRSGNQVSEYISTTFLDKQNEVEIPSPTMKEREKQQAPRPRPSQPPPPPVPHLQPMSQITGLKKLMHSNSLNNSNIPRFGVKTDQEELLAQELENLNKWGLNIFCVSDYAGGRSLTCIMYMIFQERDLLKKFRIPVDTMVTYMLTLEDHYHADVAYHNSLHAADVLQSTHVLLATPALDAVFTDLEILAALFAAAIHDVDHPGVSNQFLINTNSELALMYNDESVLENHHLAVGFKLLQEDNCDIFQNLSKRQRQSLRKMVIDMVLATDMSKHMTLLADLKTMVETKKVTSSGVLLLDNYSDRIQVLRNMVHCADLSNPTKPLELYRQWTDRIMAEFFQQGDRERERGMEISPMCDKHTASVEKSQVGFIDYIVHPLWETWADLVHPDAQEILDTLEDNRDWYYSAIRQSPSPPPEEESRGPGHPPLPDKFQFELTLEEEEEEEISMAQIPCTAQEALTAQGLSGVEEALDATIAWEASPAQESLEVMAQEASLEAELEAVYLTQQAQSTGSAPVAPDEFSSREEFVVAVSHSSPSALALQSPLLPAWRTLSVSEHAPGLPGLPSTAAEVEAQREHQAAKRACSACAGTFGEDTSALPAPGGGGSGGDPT
Chain of 3',5'-cyclic-AMP phosphodiesterase 4C (Q08493 whole entry): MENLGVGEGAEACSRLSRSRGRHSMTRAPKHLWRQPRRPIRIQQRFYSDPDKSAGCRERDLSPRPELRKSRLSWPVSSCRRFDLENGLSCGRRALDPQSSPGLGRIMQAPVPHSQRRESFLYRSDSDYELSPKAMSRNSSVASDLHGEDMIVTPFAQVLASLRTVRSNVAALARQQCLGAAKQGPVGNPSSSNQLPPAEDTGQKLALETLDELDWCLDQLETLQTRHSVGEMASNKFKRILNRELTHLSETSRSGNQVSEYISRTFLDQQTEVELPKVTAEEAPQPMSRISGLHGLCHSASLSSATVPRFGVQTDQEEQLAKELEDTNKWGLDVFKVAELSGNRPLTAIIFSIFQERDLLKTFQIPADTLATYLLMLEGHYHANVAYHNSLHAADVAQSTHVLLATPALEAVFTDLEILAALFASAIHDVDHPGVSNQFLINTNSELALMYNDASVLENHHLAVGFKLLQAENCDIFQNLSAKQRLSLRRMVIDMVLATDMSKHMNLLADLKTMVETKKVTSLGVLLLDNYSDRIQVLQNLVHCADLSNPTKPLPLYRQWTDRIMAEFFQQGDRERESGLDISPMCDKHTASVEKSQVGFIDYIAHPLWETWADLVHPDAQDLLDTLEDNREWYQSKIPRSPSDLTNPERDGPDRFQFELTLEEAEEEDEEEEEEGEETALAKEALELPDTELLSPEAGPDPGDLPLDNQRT
Chain of 3',5'-cyclic-AMP phosphodiesterase 4B (Q07343 whole entry): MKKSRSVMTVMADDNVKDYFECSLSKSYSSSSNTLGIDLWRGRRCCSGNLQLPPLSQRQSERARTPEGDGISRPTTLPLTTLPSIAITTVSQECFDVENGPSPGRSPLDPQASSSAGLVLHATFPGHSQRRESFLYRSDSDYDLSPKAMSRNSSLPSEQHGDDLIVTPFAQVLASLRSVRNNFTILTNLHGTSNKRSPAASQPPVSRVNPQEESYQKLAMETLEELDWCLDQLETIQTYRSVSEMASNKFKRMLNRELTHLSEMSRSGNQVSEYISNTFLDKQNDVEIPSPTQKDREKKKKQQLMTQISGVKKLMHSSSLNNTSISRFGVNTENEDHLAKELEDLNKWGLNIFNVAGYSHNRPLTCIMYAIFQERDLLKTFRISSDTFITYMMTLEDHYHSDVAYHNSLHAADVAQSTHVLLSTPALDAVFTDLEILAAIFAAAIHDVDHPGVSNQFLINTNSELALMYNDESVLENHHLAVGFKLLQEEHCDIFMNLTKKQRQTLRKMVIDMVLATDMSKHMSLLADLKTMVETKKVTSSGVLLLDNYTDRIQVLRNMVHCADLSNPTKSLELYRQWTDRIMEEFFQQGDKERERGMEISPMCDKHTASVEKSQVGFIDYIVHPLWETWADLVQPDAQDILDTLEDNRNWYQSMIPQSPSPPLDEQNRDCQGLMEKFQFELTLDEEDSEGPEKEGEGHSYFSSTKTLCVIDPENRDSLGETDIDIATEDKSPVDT

inhibition (Bos taurus [1]): 7.7%
Structure (SMILES): COc1ccc(C(=O)N/N=C/c2c(C)nc3ccccn23)cc1OC

IC50 [3]: 300 nM
IC50 [5]: 18800 nM
IC50 [6]: 17600 nM
inhibition (Bos taurus [1]): 95.8%
inhibition (Bos taurus [11]): 30.9%
inhibition [12]: 40.8%
inhibition (Bos taurus [13]): 38.7%
Structure (SMILES): COc1ccc(/C=N/N(C)C(=O)c2ccc(OC)c(OC)c2)cc1OC
inhibition in vivo at 100 µmol/kg (Mus musculus [2]): 50%
inhibition at 10 µM (PBMC [4]): 92%
inhibition in vivo at 100 µmol/kg (Mus musculus [7]): 65%
EC50 (PBMC [8]): 1180 nM
inhibition in vivo at 100 µmol/kg (Mus musculus [9]): 53%
inhibition in vivo at 100 µmol/kg (Mus musculus [10]): 79%
inhibition in vivo at 100 µmol/kg (Mus musculus [14]): 92%
inhibition in vivo at 100 µmol/kg (Mus musculus [15]): 74%

IC50 [3]: 50 nM
IC50 [5]: 11800 nM
IC50 [6]: 9100 nM
IC50 [16]: 31 nM
IC50 [17]: 64 nM
inhibition (Bos taurus [1]): 98.4%
inhibition (Bos taurus [11]): 27.9%
inhibition [12]: 39.3%
inhibition (Bos taurus [13]): 28.3%
IC50 [18]: 47 nM
IC50 [20]: 206 nM
Structure (SMILES): COc1ccc(/C=N/N(C)C(=O)c2ccc(O)cc2)cc1OC
inhibition in vivo at 100 µmol/kg (Mus musculus [2]): 60%
inhibition at 10 µM (PBMC [4]): 83%
inhibition in vivo at 100 µmol/kg (Mus musculus [7]): 6%
EC50 (PBMC [8]): 520 nM
inhibition in vivo at 100 µmol/kg (Mus musculus [9]): 65%
inhibition in vivo at 100 µmol/kg (Mus musculus [10]): 61%
inhibition in vivo at 100 µmol/kg (Mus musculus [14]): 36%
inhibition in vivo at 100 µmol/kg (Mus musculus [15]): 35%
Activity (Mus musculus [19]): Non-toxic

inhibition (Bos taurus [1]): 45.8%
Structure (SMILES): COc1ccc(/C=N/N(C)C(=O)c2ccc(OC)c(OC)c2)cc1

inhibition (Bos taurus [1]): 13.1%
Structure (SMILES): COc1ccc(/C=N/NC(=O)c2ccccc2)cc1OC

inhibition (Bos taurus [1]): 10.7%
Structure (SMILES): COc1ccc(/C=N/NC(=O)c2ccc(OC)c(OC)c2)cc1OC

IC50 [3]: 4100 nM
inhibition (Bos taurus [1]): 81.2%
Structure (SMILES): COc1ccc(-c2nn(C(=O)c3ccccc3)c3ccccc23)cc1OC

inhibition (Bos taurus [1]): 16%
Structure (SMILES): COc1ccc(/C=N/NC(=O)c2ccc3c(c2)OCO3)cc1OC

inhibition (Bos taurus [1]): 1.5%
Structure (SMILES): COc1ccc(C(=O)N/N=C/c2ccc(O)cc2)cc1OC

Structure (SMILES): COc1ccc(/C=N/NC(=O)c2ccc(Cl)cc2)cc1OC
inhibition (Bos taurus [1]): 7.5%

inhibition (Bos taurus [1]): 40.4%
Structure (SMILES): COc1ccc(C(=O)N(C)/N=C/c2ccc(Cl)cc2)cc1OC

IC50 [5]: 19600 nM
IC50 [16]: 140 nM
inhibition [21]: 31.2%
inhibition (Bos taurus [1]): 97.1%
inhibition (Bos taurus [11]): 22.3%
inhibition [12]: 23.5%
inhibition (Bos taurus [13]): 6%
Structure (SMILES): COc1ccc(/C=N/N(C)C(=O)c2ccccc2)cc1OC
inhibition in vivo at 100 µmol/kg (Mus musculus [2]): 68%
inhibition at 10 µM (PBMC [4]): 91%
inhibition in vivo at 100 µmol/kg (Mus musculus [7]): 53%
EC50 (PBMC [8]): 1750 nM
inhibition in vivo at 100 µmol/kg (Mus musculus [9]): 73%
inhibition in vivo at 100 µmol/kg (Mus musculus [10]): 51%
inhibition in vivo at 100 µmol/kg (Mus musculus [14]): 58%
inhibition in vivo at 100 µmol/kg (Mus musculus [15]): 46%

inhibition (Bos taurus [1]): 27%
Structure (SMILES): COc1ccc(C(=O)N(C)/N=C/c2ccc(O)cc2)cc1OC

inhibition (Bos taurus [1]): 6.6%
Structure (SMILES): COc1ccc(/C=N/NC(=O)c2ccc(OC)c(OC)c2)cc1

IC50 [3]: 290 nM
IC50 [5]: 4500 nM
inhibition [21]: 39.5%
inhibition (Bos taurus [1]): 98.1%
inhibition (Bos taurus [11]): 29.1%
inhibition [12]: 40.4%
inhibition (Bos taurus [13]): 18.5%
Structure (SMILES): COc1cccc(C(=O)N(C)/N=C/c2ccc(OC)c(OC)c2)c1
inhibition in vivo at 100 µmol/kg (Mus musculus [2]): 77%
inhibition at 10 µM (PBMC [4]): 81%
inhibition in vivo at 100 µmol/kg (Mus musculus [7]): 38%
EC50 (PBMC [8]): 1270 nM
inhibition in vivo at 100 µmol/kg (Mus musculus [9]): 73%
inhibition in vivo at 100 µmol/kg (Mus musculus [10]): 69%
inhibition in vivo at 100 µmol/kg (Mus musculus [14]): 70%
inhibition in vivo at 100 µmol/kg (Mus musculus [15]): 75%

inhibition (Bos taurus [1]): 5.8%
Structure (SMILES): COc1ccc(C(=O)N/N=C/c2ccccc2)cc1OC

inhibition (Bos taurus [1]): 19.8%
Structure (SMILES): COc1ccc(C(=O)N(C)/N=C/c2ccc3c(c2)OCO3)cc1OC
